Data taken from ChEMBL document CHEMBL4145683, “Total Synthesis and Structure-Activity Relationships Study of Odilorhabdins, a New Class of Peptides Showing Potent Antibacterial Activity” (J Med Chem, 2018).
In brackets after ≈: the same amount, converted by molar mass. Activity calls are given as the source filed them. The calls are words filed in the database; no cut-off is given here. Positions of bridges follow the written chain, without caps; N, C: chain ends. Non-standard residues stand in square brackets, D forms with d. Residues, ends and D or L forms follow the SMILES beside them. *: point of attachment. Dab(3S-OH) = NC[C@H](O)[C@H](N)C(=O)O; ΔZArg = N=C(N)NCC/C=C(\N)C(=O)O; aThr = C[C@H](O)[C@H](N)C(=O)O; dOrn = NCCC[C@@H](N)C(=O)O; X1 = CC[C@H](C)CCCCC(=O)*; Dab = NCC[C@H](N)C(=O)O; NH(CH2)4NH2 = NCCCCN*

Experiments:
Klebsiella pneumoniae [1] = test: Antimicrobial activity against Klebsiella pneumoniae ATCC 43816 by broth microdilution method; assay type: functional
Method in brief: (§1)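 Broth microdilution MIC per CLSI M07-A10, with inoculum prepared by direct colony suspension. Reference strains were from ATCC and NCTC.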

Escherichia coli [2] = test: Inhibition of bacterial protein synthesis in cell-free Escherichia coli incubated for 1 hr and measured for every 20 mins by bacterial cell-free transcription-translation assay; assay type: functional; details: Escherichia coli
Method in brief: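 E. coli cell-free coupled transcription-translation used a GFP gene in pEXP5-CT as template, started with 1 μg plasmid in 50 μL reactions. Feed buffer was added at 30 min, with incubation at 30 °C. Fluorescence (ex 475/em 520 nm) was read every 20 min. IC50 was taken at 1 h after feed addition from a four-parameter log(inhibitor)–response fit. Duplicates.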

Klebsiella pneumoniae [3] = test: Antimicrobial activity against Klebsiella pneumoniae ATCC 13883 by broth microdilution method; assay type: functional; method in brief: as §1
Klebsiella pneumoniae [4] = test: Antimicrobial activity against Klebsiella pneumoniae ATCC BAA-1905 by broth microdilution method; assay type: functional; method in brief: as §1
Klebsiella pneumoniae [5] = test: Antimicrobial activity against Klebsiella pneumoniae ATCC BAA-1904 by broth microdilution method; assay type: functional; method in brief: as §1
Klebsiella pneumoniae [6] = test: Antimicrobial activity against Klebsiella pneumoniae NCTC 13438 by broth microdilution method; assay type: functional; method in brief: as §1
Klebsiella pneumoniae [7] = test: Antimicrobial activity against Klebsiella pneumoniae NCTC 13439 by broth microdilution method; assay type: functional; method in brief: as §1
Klebsiella pneumoniae [8] = test: Antimicrobial activity against Klebsiella pneumoniae ATCC BAA-2146 by broth microdilution method; assay type: functional; method in brief: as §1
Klebsiella pneumoniae [9] = test: Antimicrobial activity against Klebsiella pneumoniae ATCC BAA-2472 by broth microdilution method; assay type: functional; method in brief: as §1
Klebsiella pneumoniae [10] = test: Antimicrobial activity against Klebsiella pneumoniae ATCC BAA-2473 by broth microdilution method; assay type: functional; method in brief: as §1
Klebsiella pneumoniae [11] = test: Antimicrobial activity against Klebsiella pneumoniae NCTC 13443 by broth microdilution method; assay type: functional; method in brief: as §1
Klebsiella pneumoniae [12] = test: Antimicrobial activity against Klebsiella pneumoniae NCTC 13442 by broth microdilution method; assay type: functional
Method in brief: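 CLSI broth microdilution with direct colony suspension inoculum, per CLSI M07-A10. Reference strain taken from the NCTC collection.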

Escherichia coli [13] = test: Antimicrobial activity against Escherichia coli ATCC BAA-2340 by broth microdilution method; assay type: functional; method in brief: as §1
Escherichia coli [14] = test: Antimicrobial activity against Escherichia coli ATCC BAA-2452 by broth microdilution method; assay type: functional; method in brief: as §1
Escherichia coli [15] = test: Antimicrobial activity against Escherichia coli ATCC BAA-2469 by broth microdilution method; assay type: functional; method in brief: as §1
Enterobacter cloacae = test: Antimicrobial activity against Enterobacter cloacae ATCC BAA-2468 by broth microdilution method; assay type: functional
[16] = Inhibition of mammalian protein synthesis in rabbit reticulocyte lysate system incubated for 1 hr by mammalian cell-free transcription-translation assay; set-up: species or system Oryctolagus cuniculus
[17] = test system: mammalian protein synthesis; test: Selectivity index, ratio of IC50 for inhibition of mammalian protein synthesis in rabbit reticulocyte lysate system incubated for 1 hr by mammalian cell-free transcription-translation assay to IC50 for Inhibition of bacterial protein synthesis in cell-free Escherichia coli; assay type: toxicity
Escherichia coli [18] = test: microbe, parasite or virus in culture; details: ATCC 25922
Klebsiella pneumoniae [19] = test: Antimicrobial activity against Klebsiella pneumoniae ATCC 13883 infected in neutropenic mouse pulmonary infection model assessed as reduction in lung bacterial load at 40 mg/kg, sc dosed 1 hr post infection and measured 8 hrs post infection relative to untreated control; assay type: functional
Method in brief: (§2)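 Mice were acclimatized for 5 days and made neutropenic with intraperitoneal cyclophosphamide (150 mg/kg on day 4, 100 mg/kg on day 1 pre-infection). They were infected intranasally with 2 × 10^6 CFU/mouse. At 1 h, a single SC dose was given in 10 mL/kg (6 mice/dose). […] A pretreatment group was sampled at 1 h. At 8 h, lungs were homogenized and plated on TSA for CFU. Analysis was one-way ANOVA with Dunnett's test vs vehicle.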

Klebsiella pneumoniae [20] = test: Antimicrobial activity against Klebsiella pneumoniae ATCC 13883 infected in neutropenic mouse pulmonary infection model assessed as reduction in lung bacterial load at 80 mg/kg, sc dosed 1 hr post infection and measured 8 hrs post infection relative to untreated control; assay type: functional; method in brief: as §2
Klebsiella pneumoniae [21] = test: Antimicrobial activity against Klebsiella pneumoniae ATCC 13883 infected in neutropenic mouse pulmonary infection model assessed as reduction in lung bacterial load at 30 mg/kg, iv dosed 1 hr post infection and measured 8 hrs post infection relative to untreated control; assay type: functional, organism-based
Method in brief: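 Neutropenia induced by intraperitoneal cyclophosphamide (150 mg/kg day 4, 100 mg/kg day 1 before infection); intranasal infection at 2 × 10^6 CFU/mouse. Single iv dose at 10 mL/kg given 1 h post-infection. An untreated group was sacrificed at 1 h for baseline burden. At 8 h, lungs were homogenized, serially diluted and plated on TSA for CFU. Comparison versus vehicle by one-way ANOVA with Dunnett's test.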

[22] = Klebsiella pneumoniae, ATCC 43816, read-out: MIC

Compound	MIC (Klebsiella pneumoniae [1]; [22]) [µg/mL]	IC50 (Escherichia coli [2]) [nM]	MIC (Klebsiella pneumoniae [3]) [µg/mL]	MIC (Klebsiella pneumoniae [4]) [µg/mL]	MIC (Klebsiella pneumoniae [5]) [µg/mL]	MIC (Klebsiella pneumoniae [6]) [µg/mL]	MIC (Klebsiella pneumoniae [7]) [µg/mL]	MIC (Klebsiella pneumoniae [8]) [µg/mL]	MIC (Klebsiella pneumoniae [9]) [µg/mL]	MIC (Klebsiella pneumoniae [10]) [µg/mL]	MIC (Klebsiella pneumoniae [11]) [µg/mL]	MIC (Klebsiella pneumoniae [12]) [µg/mL]	MIC (Escherichia coli [13]) [µg/mL]	MIC (Escherichia coli [14]) [µg/mL]	MIC (Escherichia coli [15]) [µg/mL]	MIC (Enterobacter cloacae) [µg/mL]	MIC (Escherichia coli [18]) [µg/mL]	other results
N=C(N)NCC/C=C(\NC(=O)[C@H](CCCCN)NC(=O)[C@H](Cc1cnc[nH]1)NC(=O)[C@@H]1CCCN1C(=O)[C@@H](CCCN)NC(=O)CNC(=O)[C@@H](NC(=O)[C@@H](NC(=O)[C@@H](N)CCCCN)[C@@H](O)CN)[C@@H](O)CN)C(=O)N[C@@H](CCCCN)C(=O)NCCCCN	4 (≈ 3.16 µM)	630	4 (≈ 3.16 µM)	4 (≈ 3.16 µM)	2 (≈ 1.58 µM)	4 (≈ 3.16 µM)	2 (≈ 1.58 µM)	2 (≈ 1.58 µM)	4 (≈ 3.16 µM)	4 (≈ 3.16 µM)	4 (≈ 3.16 µM)	8 (≈ 6.33 µM)	8 (≈ 6.33 µM)	8 (≈ 6.33 µM)	4 (≈ 3.16 µM)	4 (≈ 3.16 µM)	8 (≈ 6.33 µM)	MIC (Klebsiella pneumoniae [1]): 4 µg/mL (≈ 3.16 µM); IC50 [16]: 10300 nM; selectivity ratio at 1 h [17]: 16
C[C@H](NC(=O)[C@@H](NC(=O)[C@@H](N)CCCCN)[C@@H](O)CN)C(=O)NCC(=O)N[C@H](CCCN)C(=O)N1CCC[C@H]1C(=O)N[C@@H](Cc1cnc[nH]1)C(=O)N[C@@H](CCCCN)C(=O)N/C(=C\CCNC(=N)N)C(=O)O.Cl																		Activity (Klebsiella pneumoniae [19]): 2 log10CFU/ml; Activity (Klebsiella pneumoniae [20]): 3 log10CFU/ml
C[C@H](NC(=O)[C@@H](NC(=O)[C@@H](N)CCCCN)[C@@H](O)CN)C(=O)NCC(=O)N[C@H](CCCN)C(=O)N1CCC[C@H]1C(=O)N[C@@H](Cc1cnc[nH]1)C(=O)N[C@@H](CCCCN)C(=O)N/C(=C\CCNC(=N)N)C(=O)O	4 (≈ 3.92 µM)	550	4 (≈ 3.92 µM)	8 (≈ 7.83 µM)	4 (≈ 3.92 µM)	8 (≈ 7.83 µM)	4 (≈ 3.92 µM)	4 (≈ 3.92 µM)	4 (≈ 3.92 µM)	4 (≈ 3.92 µM)	4 (≈ 3.92 µM)	4 (≈ 3.92 µM)	16 (≈ 15.7 µM)	16 (≈ 15.7 µM)	16 (≈ 15.7 µM)	4 (≈ 3.92 µM)	16 (≈ 15.7 µM)	IC50 [16]: 168000 nM; selectivity ratio at 1 h [17]: 300
N=C(N)NCC/C=C(\NC(=O)[C@H](CCCCN)NC(=O)[C@H](Cc1cnc[nH]1)NC(=O)[C@@H]1CCCN1C(=O)[C@@H](CCCN)NC(=O)CNC(=O)[C@@H](NC(=O)[C@@H](NC(=O)[C@@H](N)CCCCN)[C@@H](O)CN)[C@@H](O)CN)C(=O)N[C@@H](CCCCN)C(=O)O (H-K[Dab(3S-OH)][Dab(3S-OH)]G[dOrn]PHK[ΔZArg]K-OH)	4 (≈ 3.35 µM)	360															16 (≈ 13.4 µM)	
N=C(N)NCC/C=C(\NC(=O)[C@H](CCCCN)NC(=O)[C@H](Cc1cnc[nH]1)NC(=O)[C@@H]1CCCN1C(=O)[C@@H](CCCN)NC(=O)CNC(=O)[C@H](CCN)NC(=O)[C@@H](NC(=O)[C@@H](N)CCCCN)[C@@H](O)CN)C(=O)N[C@@H](CCCCN)C(=O)NCCCCN (H-K[Dab(3S-OH)][Dab]G[dOrn]PHK[ΔZArg]K-{NH(CH2)4NH2})	4 (≈ 3.2 µM)	1100															4 (≈ 3.2 µM)	
C[C@H](O)[C@H](NC(=O)[C@@H](NC(=O)[C@@H](N)CCCCN)[C@@H](O)CN)C(=O)NCC(=O)N[C@H](CCCN)C(=O)N1CCC[C@H]1C(=O)N[C@@H](Cc1cnc[nH]1)C(=O)N[C@@H](CCCCN)C(=O)N/C(=C\CCNC(=N)N)C(=O)N[C@@H](CCCCN)C(=O)NCCCCN (H-K[Dab(3S-OH)][aThr]G[dOrn]PHK[ΔZArg]K-{NH(CH2)4NH2})	8 (≈ 6.4 µM)	1000															8 (≈ 6.4 µM)	
N=C(N)NCC/C=C(\NC(=O)[C@H](CCCCN)NC(=O)[C@H](Cc1cnc[nH]1)NC(=O)[C@@H]1CCCN1C(=O)[C@@H](CCCN)NC(=O)CNC(=O)[C@@H](NC(=O)[C@H](CCN)NC(=O)[C@@H](N)CCCCN)[C@@H](O)CN)C(=O)N[C@@H](CCCCN)C(=O)NCCCCN (H-K[Dab][Dab(3S-OH)]G[dOrn]PHK[ΔZArg]K-{NH(CH2)4NH2})	64 (≈ 51.3 µM)	5910															> 64	
CC[C@H](C)CCCCC(=O)N[C@@H](CCN)C(=O)N[C@H](C(=O)N[C@@H](CCN)C(=O)N[C@H]1CCNC(=O)[C@H]([C@@H](C)O)NC(=O)[C@H](CCN)NC(=O)[C@H](CCN)NC(=O)[C@H](CC(C)C)NC(=O)[C@@H](Cc2ccccc2)NC(=O)[C@H](CCN)NC1=O)[C@@H](C)O (X1-[Dab]T[Dab][Dab][Dab][dF]L[Dab][Dab]T; lactam 4-C)	0.5 (≈ 0.415 µM)		1 (≈ 0.831 µM)	0.5 (≈ 0.415 µM)	0.5 (≈ 0.415 µM)	0.5 (≈ 0.415 µM)	0.5 (≈ 0.415 µM)	1 (≈ 0.831 µM)	0.5 (≈ 0.415 µM)	0.5 (≈ 0.415 µM)	0.5 (≈ 0.415 µM)	0.5 (≈ 0.415 µM)	0.5 (≈ 0.415 µM)	0.5 (≈ 0.415 µM)	0.5 (≈ 0.415 µM)	0.5 (≈ 0.415 µM)	0.5 (≈ 0.415 µM)	
CO/N=C(\C(=O)N[C@@H]1C(=O)N2C(C(=O)O)=C(CSc3nc(=O)c(O)nn3C)CS[C@H]12)c1csc(N)n1 [CEFTRIAXONE]	≤ 0.125		< 0.25	> 64	> 64	> 64	> 64	> 64	> 64	> 64	> 64	8 (≈ 14.4 µM)	> 64	> 64	> 64	> 64	< 0.25	
O=C(O)c1cn(C2CC2)c2cc(N3CCNCC3)c(F)cc2c1=O [CIPROFLOXACIN]	≤ 0.125		0.5 (≈ 1.51 µM)	> 64	0.5 (≈ 1.51 µM)	> 64	32 (≈ 96.6 µM)	> 64	> 64	> 64	> 64	8 (≈ 24.1 µM)	> 64	< 0.125	> 64		< 0.25	Activity (Klebsiella pneumoniae [21]): Active
C[C@@H](O)[C@H]1C(=O)N2C(C(=O)O)=C(SCCNC=N)C[C@H]12 [IMIPENEM ANHYDROUS]	1 (≈ 3.34 µM)		2 (≈ 6.68 µM)	> 64	64 (≈ 214 µM)	> 64	64 (≈ 214 µM)	> 64	> 64	> 64	> 64	> 64	32 (≈ 107 µM)	> 64	> 64	> 64	0.5 (≈ 1.67 µM)	
GENTAMICIN			1	32	16	2	1	> 64	> 64	> 64	> 64	0.25	1	> 64	> 64	> 64		MIC (Klebsiella pneumoniae [1]): 0.25 µg/mL
